From ChEMBL document CHEMBL1135609, “Discovery of gamma-lactam hydroxamic acids as selective inhibitors of tumor necrosis factor alpha converting enzyme: design, synthesis, and structure-activity relationships” (J Med Chem, 2002)
pIC50, pKi: −log10 of the molar value.

Columns and labels:
[1] = molecular target: Matrix metalloproteinase-9 (Homo sapiens, UniProt P14780); assay: Affinity towards Matrix metalloprotease-9 (MMP-9)
[2] = molecular target: 72 kDa type IV collagenase (Homo sapiens, UniProt P08253); assay: Affinity for Matrix metalloprotease-2 (MMP-2)
[3] = molecular target: T1, Interstitial collagenase (Homo sapiens, UniProt P03956); assay: Affinity towards Matrix metalloprotease-1 (MMP-1)
T1 sequence (P03956 whole entry): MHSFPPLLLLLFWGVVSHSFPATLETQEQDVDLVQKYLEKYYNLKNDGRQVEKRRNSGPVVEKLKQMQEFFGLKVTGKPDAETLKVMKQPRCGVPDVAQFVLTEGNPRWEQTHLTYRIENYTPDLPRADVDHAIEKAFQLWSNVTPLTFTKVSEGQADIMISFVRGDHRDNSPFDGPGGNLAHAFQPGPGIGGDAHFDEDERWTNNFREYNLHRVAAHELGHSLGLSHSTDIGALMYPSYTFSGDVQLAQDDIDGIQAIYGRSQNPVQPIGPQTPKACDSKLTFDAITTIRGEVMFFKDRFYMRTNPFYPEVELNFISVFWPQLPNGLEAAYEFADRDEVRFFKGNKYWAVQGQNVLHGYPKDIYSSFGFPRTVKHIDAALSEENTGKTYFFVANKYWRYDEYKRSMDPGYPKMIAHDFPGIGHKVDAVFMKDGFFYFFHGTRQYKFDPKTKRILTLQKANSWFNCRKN

[4] = molecular target: T2, Disintegrin and metalloproteinase domain-containing protein 17 (Sus scrofa, UniProt O77636); assay: Inhibitory activity against porcine Tumor necrosis factor alpha converting enzyme.
[5] = molecular target: Disintegrin and metalloproteinase domain-containing protein 17 (Homo sapiens, UniProt P78536); assay: Inhibition of Tumor necrosis factor alpha secretion in LPS-stimulated human whole blood assay; assay type: functional, tissue-based
[6] = (§1) The compound was administered intravenously at a dose of 4 mg/Kg for determination of volume of distribution at steady state; assay type: ADME, organism-based, Canis lupus familiaris; conditions: dog, in vivo, iv, read-out: Vss
Summary of the method: (§2)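 Sprague Dawley rats and Beagle dogs were dosed in cassette fashion, iv at 4 mg/kg or orally at 8 mg/kg. Plasma samples were analysed by LC–MS–MS. The iv arm gave clearance, volume of distribution at steady state, terminal half-life and AUC. The oral arm gave tmax and bioavailability. Two animals were used per dosing group.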

[7] = (§3) The compound was administered intravenously at a dose of 4 mg/Kg for determination of systemic clearance; assay type: ADME, organism-based, Canis lupus familiaris; conditions: dog, in vivo, iv; summary of the method: as §2
[8] = molecular target: Stromelysin-1 (Homo sapiens, UniProt P08254); assay: Affinity for Matrix metalloprotease-3 (MMP-3)
[9] = molecular target: Neutrophil collagenase (Homo sapiens, UniProt P22894); assay: Affinity for Matrix metalloprotease-8 (MMP-8)
[10] = molecular target: T3, Matrilysin (Homo sapiens, UniProt P09237); assay: Affinity for Matrix metalloprotease-7 (MMP-7)
T3 sequence (P09237 whole entry): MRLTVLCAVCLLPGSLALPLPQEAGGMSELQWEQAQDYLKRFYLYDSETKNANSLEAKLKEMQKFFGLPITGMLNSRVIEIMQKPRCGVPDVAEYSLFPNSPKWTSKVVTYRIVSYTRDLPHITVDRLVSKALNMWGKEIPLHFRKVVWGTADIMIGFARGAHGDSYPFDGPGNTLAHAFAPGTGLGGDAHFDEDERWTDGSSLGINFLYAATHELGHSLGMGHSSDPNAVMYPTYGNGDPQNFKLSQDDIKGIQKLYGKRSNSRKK

[11] = molecular target: Collagenase 3 (Homo sapiens, UniProt P45452); assay: Affinity for Matrix metalloprotease-13 (MMP-13)
[12] = molecular target: Matrix metalloproteinase-14 (Homo sapiens, UniProt P50281); assay: Affinity for Matrix metalloprotease-14 (MMP-14)
[13] = molecular target: Matrix metalloproteinase-15 (Homo sapiens, UniProt P51511); assay: Affinity for Matrix metalloprotease-15 (MMP-15)
[14] = molecular target: Matrix metalloproteinase-16 (Homo sapiens, UniProt P51512); assay: Affinity for Matrix metalloprotease-16 (MMP-16)
[15] = as §1; assay type: ADME, organism-based; conditions: rat, in vivo, iv, read-out: Vss; summary of the method: as §2
[16] = molecular target: T2, Disintegrin and metalloproteinase domain-containing protein 17; assay: Affinity for Tumor necrosis factor alpha converting enzyme (TACE)
[17] = (§4) Bioavailability (dose 8 mg/kg p.o.); assay type: ADME, organism-based, Canis lupus familiaris; conditions: dog, in vivo, po; summary of the method: as §2
[18] = as §4; assay type: ADME, organism-based; conditions: rat, in vivo, po; summary of the method: as §2
[19] = tested on: Canis familiaris; assay: (§5) The compound was administered intravenously at a dose of 4 mg/Kg for determination area under curve; assay type: functional, organism-based; conditions: Canis lupus familiaris; summary of the method: as §2
[20] = tested on: Rattus norvegicus; assay: as §5; assay type: functional, organism-based; summary of the method: as §2
[21] = tested on: Rattus norvegicus; assay: as §3; assay type: functional, organism-based; summary of the method: as §2
[22] = tested on: Canis familiaris; assay: (§6) The compound was administered intravenously at a dose of 4 mg/Kg for determination of terminal half life; assay type: functional, organism-based; conditions: Canis lupus familiaris
Summary of the method: (§7)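 Cassette dosing in Sprague Dawley rats and Beagle dogs, given intravenously at 4 mg/kg. Plasma samples were analysed by LC–MS–MS, and terminal half-life was derived from the plasma profile. Two animals per dosing group.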

[23] = tested on: Rattus norvegicus; assay: as §6; assay type: functional, organism-based; summary of the method: as §7
[24] = tested on: Canis familiaris; assay: (§8) The compound was administered orally at a dose of 8 mg/Kg for determination of t max; assay type: functional, organism-based; conditions: Canis lupus familiaris; summary of the method: as §2
[25] = tested on: Rattus norvegicus; assay: as §8; assay type: functional, organism-based; summary of the method: as §2

Chain of 72 kDa type IV collagenase (P08253 whole entry): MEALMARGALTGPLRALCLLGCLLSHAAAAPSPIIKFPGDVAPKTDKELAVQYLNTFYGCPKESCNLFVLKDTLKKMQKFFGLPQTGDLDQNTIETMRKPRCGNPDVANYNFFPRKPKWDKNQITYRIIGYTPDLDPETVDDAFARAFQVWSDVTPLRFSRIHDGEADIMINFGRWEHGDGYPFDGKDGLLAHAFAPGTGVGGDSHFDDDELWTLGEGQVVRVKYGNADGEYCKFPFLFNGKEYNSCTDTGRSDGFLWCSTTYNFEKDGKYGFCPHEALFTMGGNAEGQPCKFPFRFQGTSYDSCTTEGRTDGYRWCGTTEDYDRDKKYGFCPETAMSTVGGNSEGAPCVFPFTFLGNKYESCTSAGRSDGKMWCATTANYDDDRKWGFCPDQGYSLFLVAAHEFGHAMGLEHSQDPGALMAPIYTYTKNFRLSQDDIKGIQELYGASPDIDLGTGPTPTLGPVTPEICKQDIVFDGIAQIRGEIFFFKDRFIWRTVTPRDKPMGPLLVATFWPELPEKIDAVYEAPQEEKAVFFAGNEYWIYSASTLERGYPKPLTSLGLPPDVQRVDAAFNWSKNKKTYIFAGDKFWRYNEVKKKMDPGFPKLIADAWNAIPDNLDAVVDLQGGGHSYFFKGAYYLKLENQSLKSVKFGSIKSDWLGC
Chain of Disintegrin and metalloproteinase domain-containing protein 17 (Homo sapiens, UniProt P78536) (P78536 whole entry, the tested form may be a part): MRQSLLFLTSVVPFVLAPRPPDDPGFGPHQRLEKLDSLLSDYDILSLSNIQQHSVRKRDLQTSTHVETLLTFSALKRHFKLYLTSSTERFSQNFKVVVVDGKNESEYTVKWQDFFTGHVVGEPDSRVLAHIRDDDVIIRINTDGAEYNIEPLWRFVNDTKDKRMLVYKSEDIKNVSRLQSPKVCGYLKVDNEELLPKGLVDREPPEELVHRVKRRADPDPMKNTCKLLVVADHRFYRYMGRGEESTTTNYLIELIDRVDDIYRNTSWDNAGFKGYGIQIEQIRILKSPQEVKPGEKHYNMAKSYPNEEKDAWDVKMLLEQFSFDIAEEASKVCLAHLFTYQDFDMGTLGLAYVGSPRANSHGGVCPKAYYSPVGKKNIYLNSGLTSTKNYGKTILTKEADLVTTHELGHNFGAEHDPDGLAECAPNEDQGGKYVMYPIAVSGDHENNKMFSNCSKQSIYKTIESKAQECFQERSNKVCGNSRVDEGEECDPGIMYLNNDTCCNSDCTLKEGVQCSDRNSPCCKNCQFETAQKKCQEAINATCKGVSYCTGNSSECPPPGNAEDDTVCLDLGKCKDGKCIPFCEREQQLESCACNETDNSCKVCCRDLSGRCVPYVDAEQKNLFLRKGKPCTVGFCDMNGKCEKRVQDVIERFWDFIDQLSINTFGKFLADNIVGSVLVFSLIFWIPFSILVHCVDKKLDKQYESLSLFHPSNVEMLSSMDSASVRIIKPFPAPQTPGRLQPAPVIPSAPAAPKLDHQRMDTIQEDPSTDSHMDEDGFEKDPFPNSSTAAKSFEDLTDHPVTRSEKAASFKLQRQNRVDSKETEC
T2 sequence (O77636 whole entry, the tested form may be a part): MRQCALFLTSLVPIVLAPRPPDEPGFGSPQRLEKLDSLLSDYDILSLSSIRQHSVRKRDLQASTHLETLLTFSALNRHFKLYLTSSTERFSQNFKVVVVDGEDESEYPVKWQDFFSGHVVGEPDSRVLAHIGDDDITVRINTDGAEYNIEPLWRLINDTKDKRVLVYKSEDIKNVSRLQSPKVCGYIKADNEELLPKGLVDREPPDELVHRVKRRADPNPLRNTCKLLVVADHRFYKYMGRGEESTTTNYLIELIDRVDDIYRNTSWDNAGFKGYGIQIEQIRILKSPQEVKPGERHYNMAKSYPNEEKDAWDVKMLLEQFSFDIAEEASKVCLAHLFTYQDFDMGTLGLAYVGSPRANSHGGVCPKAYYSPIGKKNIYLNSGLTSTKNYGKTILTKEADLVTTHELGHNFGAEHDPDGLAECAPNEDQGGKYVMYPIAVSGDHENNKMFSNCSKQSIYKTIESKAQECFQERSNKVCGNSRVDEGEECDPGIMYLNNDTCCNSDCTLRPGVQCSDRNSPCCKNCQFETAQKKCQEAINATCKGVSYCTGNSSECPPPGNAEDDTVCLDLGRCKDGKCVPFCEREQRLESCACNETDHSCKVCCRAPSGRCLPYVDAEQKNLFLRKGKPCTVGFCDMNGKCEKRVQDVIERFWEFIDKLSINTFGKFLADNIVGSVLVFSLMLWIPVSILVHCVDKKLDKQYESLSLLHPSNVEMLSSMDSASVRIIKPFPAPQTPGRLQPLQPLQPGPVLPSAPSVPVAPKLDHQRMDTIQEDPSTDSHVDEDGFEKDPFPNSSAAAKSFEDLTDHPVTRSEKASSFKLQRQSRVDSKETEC
Chain of Matrix metalloproteinase-9 (P14780 whole entry): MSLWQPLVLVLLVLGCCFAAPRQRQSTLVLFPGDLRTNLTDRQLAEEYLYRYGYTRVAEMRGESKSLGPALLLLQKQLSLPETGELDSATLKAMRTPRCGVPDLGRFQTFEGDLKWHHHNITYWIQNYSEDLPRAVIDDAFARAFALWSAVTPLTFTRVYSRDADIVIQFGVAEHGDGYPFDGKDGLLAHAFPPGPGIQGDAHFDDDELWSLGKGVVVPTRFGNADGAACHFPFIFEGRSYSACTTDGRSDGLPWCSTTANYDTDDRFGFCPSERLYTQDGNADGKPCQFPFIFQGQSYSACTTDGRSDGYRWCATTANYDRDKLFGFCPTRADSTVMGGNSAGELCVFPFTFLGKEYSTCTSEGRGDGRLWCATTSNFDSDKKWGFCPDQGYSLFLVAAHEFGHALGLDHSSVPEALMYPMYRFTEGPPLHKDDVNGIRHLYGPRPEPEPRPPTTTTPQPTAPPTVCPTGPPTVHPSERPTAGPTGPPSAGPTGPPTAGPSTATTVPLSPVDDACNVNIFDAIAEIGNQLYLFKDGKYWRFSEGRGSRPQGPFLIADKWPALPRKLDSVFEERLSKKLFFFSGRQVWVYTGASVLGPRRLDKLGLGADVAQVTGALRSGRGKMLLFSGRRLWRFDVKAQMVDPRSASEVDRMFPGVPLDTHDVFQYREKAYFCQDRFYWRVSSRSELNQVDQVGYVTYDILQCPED
Chain of Matrix metalloproteinase-16 (P51512 whole entry): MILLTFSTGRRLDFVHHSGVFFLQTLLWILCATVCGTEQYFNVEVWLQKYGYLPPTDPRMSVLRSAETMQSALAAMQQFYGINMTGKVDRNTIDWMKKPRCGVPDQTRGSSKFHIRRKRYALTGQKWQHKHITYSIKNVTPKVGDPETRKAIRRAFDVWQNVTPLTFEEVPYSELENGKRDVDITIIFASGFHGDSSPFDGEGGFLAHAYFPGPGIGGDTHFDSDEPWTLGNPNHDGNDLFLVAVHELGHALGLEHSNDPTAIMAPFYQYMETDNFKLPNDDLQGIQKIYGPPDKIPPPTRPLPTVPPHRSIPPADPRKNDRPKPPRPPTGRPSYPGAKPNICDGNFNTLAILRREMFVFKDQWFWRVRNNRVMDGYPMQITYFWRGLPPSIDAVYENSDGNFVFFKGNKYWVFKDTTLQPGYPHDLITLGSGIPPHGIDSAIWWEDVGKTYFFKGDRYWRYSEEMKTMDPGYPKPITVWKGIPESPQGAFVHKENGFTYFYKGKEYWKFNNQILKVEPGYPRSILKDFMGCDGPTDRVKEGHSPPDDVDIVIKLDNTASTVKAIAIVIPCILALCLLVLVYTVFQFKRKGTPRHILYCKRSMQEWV
Chain of Stromelysin-1 (P08254 whole entry): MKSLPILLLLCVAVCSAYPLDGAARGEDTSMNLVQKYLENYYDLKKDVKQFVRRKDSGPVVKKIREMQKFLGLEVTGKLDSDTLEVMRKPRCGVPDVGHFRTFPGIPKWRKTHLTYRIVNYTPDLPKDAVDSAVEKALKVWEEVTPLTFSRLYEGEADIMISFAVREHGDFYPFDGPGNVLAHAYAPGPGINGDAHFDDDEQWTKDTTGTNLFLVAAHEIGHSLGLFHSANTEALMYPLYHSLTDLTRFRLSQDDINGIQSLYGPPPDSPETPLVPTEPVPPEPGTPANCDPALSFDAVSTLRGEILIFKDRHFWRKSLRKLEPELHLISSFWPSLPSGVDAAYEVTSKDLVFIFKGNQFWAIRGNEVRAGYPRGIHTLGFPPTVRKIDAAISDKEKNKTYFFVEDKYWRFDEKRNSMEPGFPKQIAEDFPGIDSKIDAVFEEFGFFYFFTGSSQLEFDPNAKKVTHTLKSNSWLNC
Chain of Matrix metalloproteinase-15 (P51511 whole entry): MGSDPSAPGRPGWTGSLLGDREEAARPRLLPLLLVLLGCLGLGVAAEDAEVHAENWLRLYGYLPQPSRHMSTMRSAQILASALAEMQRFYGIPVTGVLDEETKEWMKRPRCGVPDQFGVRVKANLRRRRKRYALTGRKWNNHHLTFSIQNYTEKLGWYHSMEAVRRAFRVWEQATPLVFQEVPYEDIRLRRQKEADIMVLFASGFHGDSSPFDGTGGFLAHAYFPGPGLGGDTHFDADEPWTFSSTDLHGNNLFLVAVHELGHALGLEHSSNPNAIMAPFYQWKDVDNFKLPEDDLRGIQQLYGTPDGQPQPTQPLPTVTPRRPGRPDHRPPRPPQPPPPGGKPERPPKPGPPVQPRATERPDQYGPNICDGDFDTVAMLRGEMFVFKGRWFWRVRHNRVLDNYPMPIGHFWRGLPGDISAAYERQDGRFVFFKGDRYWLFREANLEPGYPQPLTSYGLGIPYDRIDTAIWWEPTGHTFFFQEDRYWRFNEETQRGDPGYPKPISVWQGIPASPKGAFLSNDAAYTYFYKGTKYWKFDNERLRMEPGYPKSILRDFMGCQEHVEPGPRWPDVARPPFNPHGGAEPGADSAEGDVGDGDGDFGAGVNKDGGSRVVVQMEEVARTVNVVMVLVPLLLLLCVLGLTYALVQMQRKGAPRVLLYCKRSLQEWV

| pKi [1] | pKi [2] | pKi [3] | Structure (SMILES) | pIC50 [4] | further results |
| --- | --- | --- | --- | --- | --- |
| 5.79 | 5.24 | 5.32 | Cc1cc(C)cc(COc2ccc([C@]3(C)CCN([C@H](C)C(=O)NO)C3=O)cc2)c1 | 8.40 |  |
| < 5.70 | < 5.52 | < 5.30 | COc1cc(COc2ccc([C@]3(C)CCN([C@H](C)C(=O)NO)C3=O)cc2)cc(OC)c1 | 8.15 |  |
| 6.23 | 6.15 | 5.40 | CC(C)Cc1ccc([C@]2(C)CCN([C@H](C)C(=O)NO)C2=O)cc1 | 6.00 |  |
| 6.62 | 6.97 | 6.66 | C[C@H](C(=O)NO)N1CC[C@@](C)(c2ccccc2)C1=O | 5.66 |  |
| 7.41 | 7.42 | < 5.30 | C[C@H](C(=O)NO)N1CC[C@@](C)(c2ccc(OCc3cccc([N+](=O)[O-])c3)cc2)C1=O | 8.22 |  |
| 7.54 | 7.72 | < 5.30 | C[C@H](C(=O)NO)N1CC[C@@](C)(c2ccc(OCc3ccccc3)cc2)C1=O | 8.40 |  |
| 7.40 | 7.96 | < 5.30 | C[C@H](C(=O)NO)N1CC[C@@](C)(c2ccc(OCc3ccc([N+](=O)[O-])cc3)cc2)C1=O | 8.22 |  |
| 4.99 | 5.69 | 4.52 | Cc1cc(COc2ccc([C@]3(C)CCN([C@H](C)C(=O)NO)C3=O)cc2)c2ccccc2n1 (stereo in doubt) [listing 1 of 2 here] |  | Vd [6]: 0.93 L/kg; clearance [7]: 15.7 mL/min/kg; pKi [8]: 6.85; pKi [9]: 6.59; pKi [10]: 6.59; pKi [11]: 5.85; pKi [12]: 4.80; pKi [13]: 5.40; pKi [14]: 5.80; Vd [15]: 2 L/kg; pKi [16]: 9.25; bioavailability [17]: 32%; bioavailability [18]: 41% |
| 7.46 | 7.09 | 5.64 | C[C@H](C(=O)NO)N1CC[C@@](C)(c2ccc(-c3ccccc3)cc2)C1=O | 4.89 |  |
| 7.18 | 7.46 | < 5.30 | C[C@H](C(=O)NO)N1CC[C@@](C)(c2ccc(OCc3ccccc3[N+](=O)[O-])cc2)C1=O | 8.40 |  |
| 8.05 | 8.32 | 7.04 | COc1ccc([C@]2(C)CCN([C@H](C)C(=O)NO)C2=O)cc1 | 6.05 |  |

Continued, compound first:

| Structure (SMILES) | pKi [1] | pKi [2] | pKi [3] | pIC50 [4] | further results |
| --- | --- | --- | --- | --- | --- |
| C[C@H](C(=O)NO)N1CC[C@@](C)(c2ccc(OCc3ccnc4ccccc34)cc2)C1=O |  |  |  | 8.74 | pIC50 [5]: 5.65 |
| C[C@H](C(=O)NO)N1CC[C@@](C)(c2ccc(OC(C)(C)C)cc2)C1=O |  |  |  | < 5.00 |  |
| C=CCOc1ccc([C@]2(C)CCN([C@H](C)C(=O)NO)C2=O)cc1 | 7.96 | 7.85 | 6.47 | 7.01 |  |
| Cc1cc(COc2ccc([C@]3(C)CCN([C@H](C)C(=O)NO)C3=O)cc2)c2ccccc2n1 (stereo in doubt; 5s) |  |  |  | 9.00 |  |
| Cc1cncc(C)c1COc1ccc([C@]2(C)CCN([C@H](C)C(=O)NO)C2=O)cc1 (stereo in doubt; 5q) |  |  |  | 8.52 | pIC50 [5]: 5.18 |
| C[C@H](C(=O)NO)N1CC[C@@](C)(c2ccc(OCc3ccncc3)cc2)C1=O |  |  |  | 7.68 | pIC50 [5]: 5.23 |
| Cc1cncc(C)c1COc1ccc([C@]2(C)CCN([C@H](C)C(=O)NO)C2=O)cc1 (stereo in doubt; 5p) |  |  |  | 7.80 | pIC50 [5]: 5.09 |
| C[C@H](C(=O)NO)N1CC[C@@](C)(c2ccc(Oc3ccccc3)cc2)C1=O | > 8.68 | > 8.55 | 6.84 | 6.73 |  |
| C[C@H](C(=O)NO)N1CC[C@@](C)(c2ccc(OCc3cc(C(F)(F)F)cc(C(F)(F)F)c3)cc2)C1=O | < 5.70 | < 5.52 | < 5.30 | 8.70 |  |
| Cc1cc(COc2ccc([C@]3(C)CCN([C@H](C)C(=O)NO)C3=O)cc2)c2ccccc2n1 (stereo in doubt) [listing 2 of 2 here] |  |  |  |  | AUC [19]: 4430 ng·h/mL; AUC [20]: 1810 ng·h/mL; CL (mL.min-1.kg-1) [21]: 35; T1/2 [22]: 7.1 h; T1/2 [23]: 11.8 h; Tmax [24]: 0.38 h; Tmax [25]: 0.38 h |
